Laboratory results: the array DNA melting data of Ke et al. (doi:10.1101/2024.01.08.574731)

Legend:
[1] = folding enthalpy; higher = less favourable; fluorescence melt of hairpins on a sequencing array, two-state fit; conditions: sodium 0.088 M
Summary of the method: (§1)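 Folding enthalpy and melting temperature come from bootstrapped two-state fits to Cy3 fluorescence of library hairpins carrying annealed Cy3 and quencher oligos on a sequenced MiSeq flow cell. Imaging was done in 50 mM Na-HEPES pH 8.0, 25 mM NaCl, stepping by 2.5 °C up to 60 °C, and signals were normalised to pre-quench Cy3 and to control constructs. Results of four replicates were combined by inverse variance, and fitted temperatures were raised by 9.35 °C to match UV melts.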

[2] = melting temperature; fluorescence melt of hairpins on a sequencing array, two-state fit, raised by 9.35 °C to match UV melts; conditions: sodium 0.088 M
Summary of the method: as §1

| Sequence | folding enthalpy [1] | Tm [2] |
| --- | --- | --- |
| GCTTAGCGAAAGCTCTGC ((..(((....)))..)) | -16.4 kcal/mol | 37.8 °C |
| GCTTAGCGAAAGCTTTGC ((..(((....)))..)) | -14.8 kcal/mol | 44.3 °C |
| GCTTATACGAAAGTAAGC (((..(((....)))))) | -21.5 kcal/mol | 37.4 °C |
| GCTTATGGAAACATAAGC (((((((....))))))) | -40.6 kcal/mol | 56 °C |
| GCTTCAGGAAACTGAAAC (.(((((....))))).) | -15 kcal/mol | 31.5 °C |
| GCTTCCCGAAAGGGAGC (((.(((....)))))) | -22.3 kcal/mol | 57.1 °C |
| GCTTCCGAAAGGACAGC ((((((....))).))) | -24.4 kcal/mol | 47.8 °C |
| GCTTCCGAAAGGATAGC ((((((....))).))) | -24.9 kcal/mol | 48.7 °C |
| GCTTCCGGAAACGAAAGC ((((.((....)).)))) | -29.7 kcal/mol | 43 °C |
| GCTTCGCGAAAGCAGAGC (((..((....))..))) | -18.2 kcal/mol | 48.3 °C |
| GCTTCGCGAAAGCGGGGC ((..(((....)))..)) | -18.5 kcal/mol | 57.9 °C |
| GCTTCGCGAAAGCGTCGC ((..(((....)))..)) | -15.6 kcal/mol | 41.4 °C |
| GCTTCGCGAAAGCGTTGC ((..(((....)))..)) | -20.3 kcal/mol | 47.2 °C |
| GCTTCGCGAAAGCTATGC ((.(.((....)).).)) | -13.4 kcal/mol | 43.5 °C |
| GCTTCGGGAAACCAAAGC ((((.((....)).)))) | -28.7 kcal/mol | 41.1 °C |
| GCTTCGGGAAACCGAGGC ((.((((....)))).)) | -42.3 kcal/mol | 53.5 °C |
| GCTTCGTCGAAAGACAGC (((..(((....)))))) | -11.5 kcal/mol | 34.5 °C |
| GCTTCTGAAAAGAAGC ((((((....)))))) | -31.9 kcal/mol | 60 °C |
| GCTTCTGGAAACAGAAAC (.(((((....))))).) | -17.7 kcal/mol | 32.2 °C |

| Sequence | folding enthalpy [1] | Tm [2] |
| --- | --- | --- |
| GCTTGAACGAAAGTTAGC (((..(((....)))))) | -13.7 kcal/mol | 36.1 °C |
| GCTTGCACGAAAGTGAGC (((..(((....)))))) | -17.3 kcal/mol | 44.4 °C |
| GCTTGCGAAAGCAACAGC ((((((....)))..))) | -11.4 kcal/mol | 44.4 °C |
| GCTTGCGAAAGCACAAGC ((((((....)))..))) | -16.1 kcal/mol | 45.3 °C |
| GCTTGCGAAAGCACTAGC ((((((....)))..))) | -12.7 kcal/mol | 33.8 °C |
| GCTTGCGAAAGCAGTAGC ((((((....)))..))) | -17.8 kcal/mol | 45.7 °C |
| GCTTGCGAAAGCATAGC ((((((....))).))) | -18.9 kcal/mol | 55.3 °C |
| GCTTGCGAAAGCATGAGC ((((((....)))..))) | -22.9 kcal/mol | 52.6 °C |
| GCTTGCTCGAAAGAGAGC (((..(((....)))))) | -21.3 kcal/mol | 49.1 °C |
| GCTTGGACGAAAGTCAGC (((..(((....)))))) | -16.7 kcal/mol | 42.1 °C |
| GCTTGGCGAAAGCAAGGC ((.(.((....)).).)) | -14.9 kcal/mol | 45.6 °C |
| GCTTGGCGAAAGCCATGC ((.((((....)))).)) | -27.2 kcal/mol | 65.4 °C |
| GCTTGGCGAAAGCCCTGC ((..(((....)))..)) | -13.6 kcal/mol | 40.2 °C |
| GCTTGGCGAAAGCCGTGC ((..(((....)))..)) | -15.3 kcal/mol | 53.4 °C |
| GCTTGGCGAAAGCGCAGC (((..((....))..))) | -12.8 kcal/mol | 43.5 °C |
| GCTTGGCGAAAGCTGAGC (((..((....))..))) | -22.3 kcal/mol | 56.2 °C |
| GCTTGGGAAACCAAGC ((((((....)))))) | -35.7 kcal/mol | 62.7 °C |
| GCTTGGGGAAACCTAGGC ((.(.((....)).).)) | -23.5 kcal/mol | 32.3 °C |
| GCTTGGGGAAACTCAGGC ((.((.(....).)).)) | -18.2 kcal/mol | 36.6 °C |
